Experimental data pooled from the literature.
Compare with care: the assays were run in different laboratories.

Structure (SMILES) | host | matrix | route | dose | setting | Cmax
CC(=Nc1ccc(N=Cc2cnccn2)cc1)N(C)C | male Sprague-Dawley rat | plasma | oral | 200 mg/kg | – | 397 ng/mL
COc1ccc2cc3n(c(=O)c2c1OC)CCc1cc2c(cc1-3)OCO2 | male Sprague-Dawley rat | blood | oral | 50 mg/kg | – | 233 ng/mL
N#C[C@@]12C[C@@H]1[C@@H](n1cnc3c(N[C@@H](C4CCC4)C4CC4)nc(I)nc31)[C@H](O)[C@@H]2O | male Wistar rat | plasma | oral | 1 mg/kg | – | 6.73 ng/mL
O=C1CC[C@H](N2Cc3cc(N4CCN(CC5CCN(c6ccc([C@@H]7c8ccc(O)cc8CC[C@@H]7c7ccccc7)cc6)CC5)CC4)ccc3C2=O)C(=O)N1 | male Sprague-Dawley rat | plasma | oral | 20 mg/kg | fed | 1040 ng/mL
Cc1c(C(=O)O)ccc2c3n(nc12)[C@@H]1[C@H](C3)N(CC2CC2)[C@@]2(C(=O)Nc3cc(Cl)ccc32)[C@H]1c1cccc(Cl)c1F | male rat | plasma | oral | 2 mg/kg | – | 5.7 µM
O=c1cc(-c2ccc(O)c(O)c2)oc2cc(O)cc(O)c12 | male Sprague-Dawley rat | plasma | oral | 30 mg/kg | – | 40.1 ng/mL
C[C@H]1[C@@H](O)O[C@@H]2O[C@@]3(C)CC[C@H]4[C@H](C)CC[C@@H]1[C@@]24OO3 | Sprague-Dawley rat | plasma | oral | 10 mg/kg | – | 227 ng/mL
CC1(CN)CCN(c2cnc3c(Sc4ccncc4Cl)n[nH]c3n2)CC1 | male Sprague-Dawley rat | plasma | oral | 10 mg/kg | – | 142 ng/mL
Nc1ccc(/C=C/C(=O)NCc2cc3cc(-c4ccc(C(=O)N5CCC(F)(F)CC5)cc4)cc(-c4ccc(F)cc4)c3o2)cn1 | rat | plasma | oral | 3 mg/kg | – | 5990 ng/mL
O=C1c2ccncc2C(=O)c2c1[nH]c1ccccc21 | rat | plasma | intravenous | 1 mg/kg | single dose | 3.25 µM
O=C(C=Cc1ccccc1)Nc1cc(-c2ccnc(N3CCC(O)CC3)c2)ccn1 | female Sprague-Dawley rat | plasma | intravenous | 5 mg/kg | – | 324 ng/mL
